# In ChEMBL document CHEMBL1134792, “Antimitotic antitumor agents: synthesis, structure-activity relationships, and biological characterization of N-aryl-N'-(2-chloroethyl)ureas as new selective alkylating agents” (J Med Chem, 2001):
# Activity calls are given as the source filed them. The calls are words filed in the database; no cut-off is given here.
# Legend:
# CHO [1] = test: Dose required to inhibit cell growth was determined against CHO cell line; NA= Not active represents IC50 >400 uM; format: functional, cell-based; conditions: Cricetulus griseus
# Procedure, shortened: (§1)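 Alamar Blue growth-inhibition assay. Cells ((1–5) × 10³ per well) were preincubated for 24 h, then exposed to increasing drug concentrations for 72 h at 37 °C. Alamar Blue (20%) was added and fluorescence read at ex 485 / em 590 nm. IC50 is the dose inhibiting growth by 50%. Means of ≥3 independent determinations.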
# MDA-MB-231 [2] = test: Dose required to inhibit cell growth was determined against MDA-MB-231 cell line of human non-hormone dependent breast carcinoma; format: functional, cell-based
# Procedure, shortened: (§2)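 Alamar Blue growth assay. (1–5) × 10^3 cells per well preincubated 24 h, then exposed to increasing drug concentrations for 72 h at 37 °C. Medium replaced with PBS containing 20% Alamar Blue, fluorescence read at 485/590 nm. IC50 is the dose inhibiting growth by 50%.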
# L1210 = test: Dose required to inhibit cell growth was determined against L1210 cell line of murine lymphocytotic leukemia; format: functional, cell-based; conditions: Mus musculus; procedure, shortened: as §2
# K562 [3] = test: Dose required to inhibit cell growth was determined against K562 cell line of chronic myelogenous leukemia; format: functional, cell-based; conditions: Homo sapiens; procedure, shortened: as §2
# LoVo [4] = test: Dose required to inhibit cell growth was determined against LoVo cell line of human adenocarcinoma; NA= Not active represents IC50 >400 uM; format: functional, cell-based; procedure, shortened: as §1
# P388 [5] = test: Dose required to inhibit cell growth was determined against P388D1 cell line of murine lymphocytotic leukemia; NA= Not active represents IC50 >400 uM; format: functional, cell-based; conditions: Mus musculus; procedure, shortened: as §1
# MDA-MB-231 [6] = test: DNA damages caused in MDA-MB-231 cells after 2 hr exposure to a concentration of 400 uM; format: functional, Homo sapiens
# Procedure, shortened: (§3)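 Growing MDA-MB-231 cells held 2 h at 37 °C in medium with or without 400 μM compound. Cells washed in cold PBS and lysed in Tris/SDS/EDTA/deferoxamine/proteinase K buffer. DNA isolated by salting out, then 3'-end labeled by T4 DNA polymerase nucleotide exchange. Incorporated radioactivity measured by dot filtration, expressed as dCps exchanged/ng DNA. Means ± SD, ≥3 determinations.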
# MDA-MB-231 [7] = test: Beta tubulin alkylation activity in MDA-MB-231 cells; format: functional, Homo sapiens; set-up: concentration or dose not given beside the values
# Procedure, shortened: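 MDA-MB-231 cells (~5 × 10^6), exponentially growing, exposed to 30 μM compound for 24 h at 37 °C. Lysed in Laemmli buffer, run on 10% SDS-PAGE, immunoblotted with anti-β-tubulin (TUB 2.1, 1:500) and peroxidase anti-mouse secondary, ECL detection. Normal and alkylated band densities integrated to give % alkylated β-tubulin. Representative of three experiments.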
# P388 [8] = test: Dose required to inhibit cell growth was determined against P388D1 cell line of murine lymphocytotic leukemia; format: functional, cell-based; conditions: Mus musculus; procedure, shortened: as §2
# LoVo [9] = test: Dose to inhibit cell growth determined against LoVo cell line of human adenocarcinoma; format: functional, cell-based; procedure, shortened: as §2
# HT-29 [10] = test: Dose required to inhibit cell growth was determined against HT-29 cell line of human adenocarcinoma; format: functional, cell-based; procedure, shortened: as §2
# CHO [11] = test: Dose required to inhibit cell growth was determined against CHO cell line; format: functional, cell-based; conditions: Cricetulus griseus; procedure, shortened: as §2
# HT-29 [12] = test: Dose required to inhibit cell growth was determined against HT-29 cell line of human adenocarcinoma; Not active represents IC50 >400 uM; format: functional, cell-based; procedure, shortened: as §1
# MDA-MB-231 [13] = test: Dose required to inhibit cell growth was determined against MDA-MB-231 cell line of human non-hormone dependent breast carcinoma; Not active represents IC50 >400 uM; format: functional, cell-based; procedure, shortened: as §1
# CHO [14] = test: Dose required to inhibit cell growth was determined against CHO cell line; Not active represents IC50 >400 uM; format: functional, cell-based; conditions: Cricetulus griseus; procedure, shortened: as §1
# [15] = Glutathione activity was measured after incubation with a conc. of 500 uM
# Procedure, shortened: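 Cell-free thiol assay. GSH 500 µM with 1 mM EDTA and 500 µM drug (from 2% ethanol solution) in 0.1 M phosphate buffer pH 7.4, 60 min at room temperature. DTNB (0.133 mM) was then added and A412 read. Reported as % of no-drug control, in triplicate.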
# [16] = biological target: T1, Glutathione reductase, mitochondrial (Homo sapiens) (UniProt P00390); test: Glutathione reductase activity was measured after incubation with a conc. of 500 uM; format: functional
# T1 sequence (whole entry): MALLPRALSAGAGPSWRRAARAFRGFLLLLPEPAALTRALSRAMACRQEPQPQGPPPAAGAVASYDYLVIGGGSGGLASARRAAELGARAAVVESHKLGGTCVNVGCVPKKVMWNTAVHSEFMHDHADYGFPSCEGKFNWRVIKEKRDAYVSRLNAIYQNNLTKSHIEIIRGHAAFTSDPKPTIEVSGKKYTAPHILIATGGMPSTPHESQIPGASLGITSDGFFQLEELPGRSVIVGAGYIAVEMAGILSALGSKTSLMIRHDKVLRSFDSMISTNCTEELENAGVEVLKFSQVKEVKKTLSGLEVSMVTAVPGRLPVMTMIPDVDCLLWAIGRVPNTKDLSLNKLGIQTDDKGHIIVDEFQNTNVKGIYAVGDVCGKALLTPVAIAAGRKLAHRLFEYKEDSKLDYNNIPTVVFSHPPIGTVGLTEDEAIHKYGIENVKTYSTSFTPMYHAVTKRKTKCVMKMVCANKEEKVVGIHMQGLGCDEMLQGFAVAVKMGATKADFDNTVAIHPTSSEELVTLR
# Procedure, shortened: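 Purified glutathione reductase (0.016 U/mL) with 100 µM NADPH, 1 mM EDTA, 1 mg/mL BSA and 500 µM drug (from 2% ethanol solution) in 0.1 M phosphate pH 7.4, preincubated 60 min at 30 °C. GSSG was then added for 60 min at 30 °C. Activity is the […] over 3 min, as % of no-drug control, in triplicate.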
# MDA-MB-231 [17] = test: Dose required to inhibit cell growth was determined against MDA-MB-231 cell line of human non-hormone dependent breast carcinoma; NA= Not active represents IC50 >400 uM; format: functional, cell-based; procedure, shortened: as §1
# HT-29 [18] = test: Dose required to inhibit cell growth was determined against HT-29 cell line of human adenocarcinoma; NA= Not active represents IC50 >400 uM; format: functional, cell-based; procedure, shortened: as §1
# K562 [19] = test: Dose required to inhibit cell growth was determined against K562 cell line of chronic myelogenous leukemia; Not active represents IC50 >400 uM; format: functional, cell-based; conditions: Homo sapiens; procedure, shortened: as §1
# MDA-MB-231 [20] = test: DNA damages caused in MDA-MB-231 cells after 2 hr compound exposure to 400 uM concentration; format: functional, Homo sapiens; procedure, shortened: as §3
# [21] = Alkylating activity by using 4-(4-nitrobenzyl)-pyridine (NBP) colorimetric assay
# Procedure, shortened: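 NBP colorimetric assay. Drug at 400 nmol/mL in ethanol was mixed with 10% NBP in ethanol and 50 mM sodium acetate pH 4.3, then heated at 80 °C for 60, 90, 120 or 150 min. Samples were chilled and basified with KOH/ethanol, and A570 was read against a drug-free blank. The alkylation rate (A570/min) is the slope of a linear regression of absorbance vs time. Mean ± SD of ≥3 independent experiments.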
Compound,IC50 (MDA-MB-231 [2]) [µM],IC50 (L1210) [µM],IC50 (K562 [3]) [µM],IC50 (P388 [8]) [µM],IC50 (HT-29 [10]) [µM],IC50 (CHO [11]) [µM],further results
Cc1cc(C)nc(NC(=O)NCCCl)c1,50,144,113,–,–,–,NA (CHO [1]): inactive; NA (LoVo [4]): inactive; NA (P388 [5]): inactive
O=C(NCCCl)Nc1ccc2ccccc2c1,6.1,3,3,5.3,5.5,7.2,DNA damage (MDA-MB-231 [6]): 1.89 10e7 exchanged dCps (ng of DNA); Activity (MDA-MB-231 [7]): 47%; IC50 (LoVo [9]): 6.2 µM
CCC(C)c1ccc(NC(=O)NC)cc1 (stereo not drawn),–,62,142,–,–,–,NA (HT-29 [12]): inactive; NA (MDA-MB-231 [13]): inactive; NA (CHO [14]): inactive
O=NN(CCCl)C(=O)NCCCl [CARMUSTINE],7.4,4.5,9,5.9,17,8.2,DNA damage (MDA-MB-231 [6]): 19.9 10e7 exchanged dCps (ng of DNA); Activity [15]: 50%; Activity [16]: 20%
O=C(NCCCl)Nc1cccc2c1CCCC2,–,55,76,–,–,56,NA (MDA-MB-231 [17]): inactive; NA (HT-29 [18]): inactive; NA (LoVo [4]): inactive; NA (P388 [5]): inactive
CNC(=O)Nc1ccc(C(C)(C)C)cc1,–,80,–,–,196,–,NA (K562 [19]): inactive; NA (MDA-MB-231 [13]): inactive; NA (CHO [14]): inactive
O=C(NCCCl)Nc1ccc(I)cc1,5.7,3.8,2.1,5.4,3.9,4.8,DNA damage (MDA-MB-231 [20]): 2.66 10e7 exchanged dCps (ng of DNA); Activity [15]: 100%; Activity [21]: 3.1 A570 min-1; Activity [16]: 98%; Activity (MDA-MB-231 [7]): 44%; IC50 (LoVo [9]): 5.4 µM
